Reference: ChEMBL document CHEMBL1133797, “Synthesis and structure--activity analysis of novel dihydropyridine derivatives to overcome multidrug resistance” (Bioorg Med Chem Lett, 2001)
Each block holds one compound with its values, some of them ahead of it.

Experiments:
Rattus norvegicus = organism: Rattus norvegicus; assay: Calcium antagonistic activity determined by the inhibitory effect on high-potassium depolarization-induced contracture in isolated rat aorta.; format: functional
KB 3-1 = assay: Resistance index determined as the ratio of IC50 of doxorubicin with compound (1 ug/mL) in KB VJ300 cells divided by the control tested in vitro; format: functional, Homo sapiens
Mus musculus [1] = assay: Survival days of vincristine (0.1 mg/kg, ip) treated mice after 100 mg/kg, ip dose divided by survival days of mice treated by vincristine (0.1 mg/kg, ip) alone; format: functional; details: route intraperitoneal
Summary of the method: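 Mice bearing P388 leukemia cells were given vincristine 0.1 mg/kg ip together with the test agent at 100 mg/kg ip. Survival days were recorded. Antitumor activity (%) is survival days with the combination divided by survival days of mice given vincristine 0.1 mg/kg ip alone.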

Mus musculus [2] = assay: Survival days of vincristine (0.1 mg/kg, ip) treated mice after 30 mg/kg, ip dose divided by survival days of mice treated by vincristine (0.1 mg/kg, ip) alone; format: functional; details: route intraperitoneal
Summary of the method: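 In P388 leukemia-bearing mice, the test agent was dosed at 30 mg/kg ip with vincristine 0.1 mg/kg ip. Survival time was recorded. The value (%) is the ratio of survival days under the combination to survival days under vincristine 0.1 mg/kg ip alone.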

IC50 (Rattus norvegicus): 1.4 µM
SMILES: COC(=O)C1=C(C)NC(C)=C(C(=O)OCCN(C)Cc2ccccc2)C1c1cccc([N+](=O)[O-])c1 (stereo unspecified) [NICARDIPINE]

SMILES: CCCCCC1C(C(=O)OCCCc2cccnc2)=C(C)N=C(C)/C1=C(/O)OCCCN1CCN(Cc2ccccc2)CC1 (stereo unspecified)
Resistance index (KB 3-1): 1 | Activity (Mus musculus [1]): 150% | IC50 (Rattus norvegicus): 33 µM

SMILES: CCCCCC1C(C(=O)OCCCc2ccccc2)=C(C)N=C(C)/C1=C(/O)OCCCc1ccccc1 (stereo unspecified)
Resistance index (KB 3-1): 22.7

SMILES: CCCCCC1C(C(=O)OCCc2ccc(N(C)C)cc2)=C(C)N=C(C)/C1=C(/O)OCCc1ccc(N(C)C)cc1 (stereo unspecified)
Resistance index (KB 3-1): 11.2

SMILES: CCCCCC1C(C(=O)OCCCc2cccnc2)=C(C)N=C(C)/C1=C(/O)OCCCN1CCN(C(c2ccccc2)c2ccccc2)CC1 (stereo unspecified)
Resistance index (KB 3-1): 1.1 | Activity (Mus musculus [2]): 143% | IC50 (Rattus norvegicus): 175 µM

SMILES: CCCCCC1C(C(=O)OCCCc2ccccn2)=C(C)N=C(C)/C1=C(/O)OCCCN1CCN(C(c2ccccc2)c2ccccc2)CC1 (stereo unspecified)
Resistance index (KB 3-1): 1.7 | Activity (Mus musculus [1]): 120%

IC50 (Rattus norvegicus): 8.7 µM
SMILES: CC1=NC(C)=C(C(=O)OCc2ccncc2)C(C2=C(C)SCCS2)/C1=C(\O)OCc1ccncc1 (stereo unspecified)

SMILES: CCCCCC1C(C(=O)OCCN(C)Cc2ccccc2)=C(C)N=C(C)/C1=C(/O)OCCN(C)Cc1ccccc1 (stereo unspecified)
Resistance index (KB 3-1): 3.9 | Activity (Mus musculus [1]): 128% | IC50 (Rattus norvegicus): 115 µM

SMILES: CCCCCC1C(C(=O)OCCc2ccc(N(C)C)cc2)=C(C)N=C(C)/C1=C(/O)OCCCN1CCN(C(c2ccccc2)c2ccccc2)CC1 (stereo unspecified)
Resistance index (KB 3-1): 23.5

SMILES: CCCCCC1C(C(=O)O/C=C/Cc2cccnc2)=C(C)N=C(C)/C1=C(/O)O/C=C/Cc1cccnc1 (stereo unspecified)
Resistance index (KB 3-1): 1.8 | Activity (Mus musculus [1]): 89%

SMILES: CCCCCC1C(C(=O)OCCN(C)Cc2ccccc2)=C(C)N=C(C)/C1=C(/O)OCCCc1cccnc1 (stereo unspecified)
Resistance index (KB 3-1): 1.4 | Activity (Mus musculus [1]): 144% | IC50 (Rattus norvegicus): 135 µM

SMILES: CCCCCC1C(C(=O)OCCCc2cccnc2)=C(C)N=C(C)/C1=C(/O)OCCCc1cccnc1 (stereo unspecified)
Resistance index (KB 3-1): 2 | Activity (Mus musculus [1]): 161% | IC50 (Rattus norvegicus): 46 µM

SMILES: CCCCCC1C(C(=O)OCCCc2ccncc2)=C(C)N=C(C)/C1=C(/O)OCCCN1CCN(C(c2ccccc2)c2ccccc2)CC1 (stereo unspecified)
Resistance index (KB 3-1): 1

SMILES: CCCCCC1C(C(=O)OCCCN2CCN(Cc3ccccc3)CC2)=C(C)N=C(C)/C1=C(/O)OCCCN1CCN(Cc2ccccc2)CC1 (stereo unspecified)
Resistance index (KB 3-1): 1.1 | Activity (Mus musculus [1]): 127% | IC50 (Rattus norvegicus): 230 µM

SMILES: CCCCCC1C(C(=O)OCCc2ccc(N(C)C)cc2)=C(C)N=C(C)/C1=C(/O)OCCCc1cccnc1 (stereo unspecified)
Resistance index (KB 3-1): 1.8 | Activity (Mus musculus [1]): 125% | IC50 (Rattus norvegicus): 45 µM
